{"data": "Measurements collected from several papers", "organism": "Bacillus subtilis", "read-out": "microbial growth", "note": "Compare with care: the assays were run in different laboratories."}
{"Compound": "Clc1cccc(NCc2ccc(Oc3ccccn3)cc2)c1", "MIC": "1.8 µg/mL"}
{"Compound": "C[n+]1c(/C=C/c2c[nH]c3ccccc23)cc(/C=C2\\Sc3ccccc3N2CCCN2CCCC2)c2ccccc21.[I-]", "assay": "broth dilution", "system": "168", "MIC": "2 µg/mL"}
{"Compound": "CC1=NN(CNc2ccc(C(=O)O)cc2)C(=O)C1=NNn1c(-c2ccccc2)nc2ccccc2c1=O", "assay": "broth dilution", "conditions": "24 h", "MIC": "50.5 µM"}
{"Compound": "O=C(O)c1ccc(-n2cc(/C=N/N(c3ccccc3)c3ccccc3)c(-c3cccc(F)c3)n2)cc1", "system": "ATCC6623", "MIC": "1.56 µg/mL"}
{"Compound": "O=C(O)CN1C(=O)/C(=C/c2c3ccccc3c(-c3ccc(N(c4ccccc4)c4ccccc4)cc3)c3ccccc23)NC1=S", "assay": "broth dilution", "system": "ATCC6633", "MIC": "> 1000 µg/mL"}
{"Compound": "C[C@@H](O)[C@H]1C(=O)N2C(C(=O)O)=C(S[C@@H]3CN[C@H](C(=O)N(C)C)C3)[C@H](C)[C@H]12", "assay": "broth dilution", "conditions": "24 h", "MIC": "0.0625 µg/mL"}
{"Compound": "CCCCCCCC[P+](/C=C(/c1ccccc1)c1cc(Cl)ccc1O)(CCCCCCCC)CCCCCCCC", "conditions": "21 h", "MIC": "> 80 µM"}
{"Compound": "C/C=C(\\C)c1cc(OC(=O)c2c(C)c(Cl)c(O)c(Cl)c2O)c(C)c(O)c1C(=O)O", "assay": "broth dilution", "system": "BS01", "MIC": "64 µg/mL"}
{"Compound": "Cc1ccccc1NCc1ccc(Oc2ccccn2)cc1", "MIC": "1.8 µg/mL"}
{"Compound": "O=C(O)c1cc(O)c(O)c(OC(=O)c2cc(O)c(O)c(O)c2)c1", "assay": "broth dilution", "system": "ATCC6633", "MIC": "> 200 µM"}
{"Compound": "O=C(O)c1ccc(-n2cc(/C=N/Nc3cccc(Cl)c3F)c(-c3cccc(F)c3)n2)cc1", "system": "ATCC6623", "MIC": "1.56 µg/mL"}
{"Compound": "CO[C@H]1/C=C/O[C@@]2(C)Oc3c(C)c(O)c4c(O)c(c(/C=N/N5CCN(C)CC5)c(O)c4c3C2=O)NC(=O)/C(C)=C\\C=C\\[C@H](C)[C@H](O)[C@@H](C)[C@@H](O)[C@@H](C)[C@H](OC(C)=O)[C@@H]1C", "assay": "broth dilution", "system": "168", "MIC": "4 µg/mL"}
{"Compound": "COc1ccc(NCc2ccc(Oc3ccccn3)cc2)cc1", "MIC": "> 6.24 µg/mL"}
{"Compound": "O=C(O)c1ccc(-n2cc(/C=N/N(Cc3ccccc3)Cc3ccccc3)c(-c3ccc(F)cc3)n2)cc1", "system": "ATCC6623", "MIC": "6.25 µg/mL"}
{"Compound": "O=C(Nc1ccc2c(c1)OC(F)(F)O2)Nc1ccc(Cl)c(C(F)(F)F)c1", "system": "168", "MIC": "1 µM"}
{"Compound": "C[n+]1c(/C=C/c2ccc(O)cc2)cc(/C=C2\\Sc3ccccc3N2CCCN2CCCC2)c2ccccc21.[I-]", "assay": "broth dilution", "system": "168", "MIC": "16 µg/mL"}
{"Compound": "O=C1NC(=S)N/C1=C\\c1ccc(-c2ccc(N(c3ccccc3)c3ccccc3)cc2)c2ccccc12", "assay": "broth dilution", "system": "ATCC6633", "MIC": "> 1000 µg/mL"}
{"Compound": "CN[C@H](CC(C)C)C(=O)N[C@H]1C(=O)N[C@@H](CC(N)=O)C(=O)N[C@H]2C(=O)N[C@H]3C(=O)N[C@H](C(=O)N[C@H](C(=O)O)c4cc(O)cc(O)c4-c4cc3ccc4O)[C@H](O)c3ccc(c(Cl)c3)Oc3cc2cc(c3O[C@@H]2O[C@H](CO)[C@@H](O)[C@H](O)[C@H]2O[C@H]2C[C@](C)(N)[C@H](O)[C@H](C)O2)Oc2ccc(cc2Cl)[C@H]1O", "assay": "broth dilution", "system": "168", "MIC": "0.25 µg/mL"}
{"Compound": "Cc1ccc(NCc2ccc(Oc3ccccn3)cc2)cc1", "MIC": "1.8 µg/mL"}
{"Compound": "NC[C@H]1O[C@H](O[C@H]2[C@H](O)[C@@H](O[C@H]3O[C@H](CO)[C@@H](O)[C@H](N)[C@H]3O)[C@H](N)C[C@@H]2N)[C@H](O)[C@@H](O)[C@@H]1O", "MIC": "2 to 4 µg/mL"}
{"Compound": "O=C(O)c1ccc(-n2cc(/C=N/Nc3c(F)c(F)c(F)c(F)c3F)c(-c3cccc(F)c3)n2)cc1", "system": "ATCC6623", "MIC": "6.25 µg/mL"}
{"Compound": "CC1=NN(CNc2ccccn2)C(=O)C1=NNn1c(-c2ccccc2)nc2ccccc2c1=O", "assay": "broth dilution", "conditions": "24 h", "MIC": "55.2 µM"}
{"Compound": "CCCCCC/C=C\\CCCCCCCCCc1cc(O)cc(O)c1", "assay": "broth dilution", "system": "168", "MIC": "> 64 µg/mL"}
{"Compound": "O=C(O)CN1C(=O)/C(=C/c2ccc(-c3ccc(N(c4ccccc4)c4ccccc4)cc3)cc2)SC1=S", "assay": "broth dilution", "system": "ATCC6633", "MIC": "1.95 µg/mL"}
{"Compound": "N#Cc1ccc(N/N=C/c2cn(-c3ccc(C(=O)O)cc3)nc2-c2ccc(F)cc2)cc1", "system": "ATCC6623", "MIC": "25 µg/mL"}
{"Compound": "CCCCCCCCOC(=O)c1cc(O)c(O)c(O)c1", "assay": "broth dilution", "system": "ATCC6633", "MIC": "12.5 to 25 µM"}
{"Compound": "O=C(O)c1cn(C2CC2)c2cc(N3CCNCC3)c(F)cc2c1=O", "assay": "broth dilution", "system": "ATCC6633", "MIC": "0.03 µg/mL"}
{"Compound": "O=C(O)c1ccc(-n2cc(/C=N/Nc3ccc(Br)cc3)c(-c3cccc(F)c3)n2)cc1", "system": "ATCC6623", "MIC": "12.5 µg/mL"}
{"Compound": "Fc1ccccc1NCc1ccc(Oc2ccccn2)cc1", "MIC": "1.8 µg/mL"}
{"Compound": "CCCC[P+](/C=C(/c1ccccc1)c1cc(Cl)ccc1OC)(CCCC)CCCC", "conditions": "21 h", "MIC": "1 µM"}
{"Compound": "O=C(O)c1ccc(-n2cc(/C=N/Nc3ccc(F)cc3)c(-c3ccc(F)cc3)n2)cc1", "system": "ATCC6623", "MIC": "25 µg/mL"}
{"Compound": "CSc1ccc(/C=C/c2cc(/C=C3\\Sc4ccccc4N3CCCN3CCCC3)c3ccccc3[n+]2C)cc1.[I-]", "assay": "broth dilution", "system": "168", "MIC": "16 µg/mL"}
{"Compound": "CC1=NN(CNC(=O)c2ccccc2)C(=O)C1=NNn1c(-c2ccccc2)nc2ccccc2c1=O", "assay": "broth dilution", "conditions": "24 h", "MIC": "51.9 µM"}
{"Compound": "O=C(O)c1ccc(-n2cc(/C=N/Nc3c(F)c(F)cc(F)c3F)c(-c3cccc(F)c3)n2)cc1", "system": "ATCC6623", "MIC": "12.5 µg/mL"}
{"Compound": "CCCCCCC[P+](/C=C(/c1ccccc1)c1cc(Cl)ccc1O)(CCCCCCC)CCCCCCC", "conditions": "21 h", "MIC": "10 µM"}
{"Compound": "CN[C@H](CC(C)C)C(=O)N[C@H]1C(=O)N[C@@H](CC(N)=O)C(=O)N[C@H]2C(=O)N[C@H]3C(=O)N[C@H](C(=O)N[C@H](C(=O)O)c4cc(O)cc(O)c4-c4cc3ccc4O)[C@H](O)c3ccc(c(Cl)c3)Oc3cc2cc(c3O[C@@H]2O[C@H](CO)[C@@H](O)[C@H](O)[C@H]2O[C@H]2C[C@](C)(N)[C@H](O)[C@H](C)O2)Oc2ccc(cc2Cl)[C@H]1O", "assay": "broth dilution", "system": "ATCC6633", "MIC": "0.24 µg/mL"}
{"Compound": "C/C=C(\\C)c1cc(O)c(C)c(OC(=O)c2c(C)cc(O)c(Cl)c2O)c1", "assay": "broth dilution", "system": "BS01", "MIC": "4 µg/mL"}
{"Compound": "Cc1cc(/C=C2\\Sc3ccccc3N2CCCN2CCC(C)CC2)c2ccccc2[n+]1C.[I-]", "assay": "broth dilution", "system": "168", "MIC": "1 µg/mL"}
{"Compound": "CCCCC[P+](/C=C(/c1ccccc1)c1cc(Cl)ccc1OC)(CCCCC)CCCCC", "conditions": "21 h", "MIC": "2 µM"}
{"Compound": "CC1CCN(CCCN2/C(=C/c3cc[n+](C)c4ccccc34)Sc3ccccc32)CC1.[I-]", "assay": "broth dilution", "system": "168", "MIC": "4 µg/mL"}
{"Compound": "O=C1NC(=S)S/C1=C\\c1ccc(-c2ccc(N(c3ccccc3)c3ccccc3)cc2)cc1", "assay": "broth dilution", "system": "ATCC6633", "MIC": "1000 µg/mL"}
{"Compound": "CC1(C)S[C@@H]2[C@H](NC(=O)[C@H](N)c3ccccc3)C(=O)N2[C@H]1C(=O)O", "assay": "broth dilution", "system": "BS01", "MIC": "0.13 µg/mL"}
{"Compound": "Brc1ccc(NCc2ccc(Oc3ccccn3)cc2)cc1", "MIC": "> 3.1 µg/mL"}
{"Compound": "CCCCC[P+](/C=C(/c1ccccc1)c1cc(Cl)ccc1O)(CCCCC)CCCCC", "conditions": "21 h", "MIC": "~2 µM"}
{"Compound": "O=C1NC(=S)N/C1=C\\c1ccc(-c2ccc(N(c3ccccc3)c3ccccc3)cc2)cc1", "assay": "broth dilution", "system": "ATCC6633", "MIC": "> 1000 µg/mL"}
{"Compound": "Fc1ccc(NCc2ccc(Oc3ccccn3)cc2)cc1", "MIC": "1.6 µg/mL"}
